# Laboratory results as given in ChEMBL document CHEMBL1151961, “14,15-Epoxyeicosa-5,8,11-trienoic acid (14,15-EET) surrogates containing epoxide bioisosteres: influence upon vascular relaxation and soluble epoxide hydrolase inhibition” (J Med Chem, 2009).
# Key:
# [1] = Vasorelaxant activity against U46619-induced contraction in bovine coronary artery ring treated after U46619 challenge; assay type: functional, tissue-based; settings: Bos taurus
# In short: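 Bioassay run 3-5 times (n = 3-5); reported values are means, ±10% SD.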
# [2] = molecular target: T1, Bifunctional epoxide hydrolase 2 (Homo sapiens, UniProt P34913); experiment: Inhibition of human recombinant soluble epoxide hydrolase expressed in baculovirus system assessed as appearance of 6-methoxynaphthaldehyde product by fluorescent-based assay
# T1 sequence (P34913 whole entry): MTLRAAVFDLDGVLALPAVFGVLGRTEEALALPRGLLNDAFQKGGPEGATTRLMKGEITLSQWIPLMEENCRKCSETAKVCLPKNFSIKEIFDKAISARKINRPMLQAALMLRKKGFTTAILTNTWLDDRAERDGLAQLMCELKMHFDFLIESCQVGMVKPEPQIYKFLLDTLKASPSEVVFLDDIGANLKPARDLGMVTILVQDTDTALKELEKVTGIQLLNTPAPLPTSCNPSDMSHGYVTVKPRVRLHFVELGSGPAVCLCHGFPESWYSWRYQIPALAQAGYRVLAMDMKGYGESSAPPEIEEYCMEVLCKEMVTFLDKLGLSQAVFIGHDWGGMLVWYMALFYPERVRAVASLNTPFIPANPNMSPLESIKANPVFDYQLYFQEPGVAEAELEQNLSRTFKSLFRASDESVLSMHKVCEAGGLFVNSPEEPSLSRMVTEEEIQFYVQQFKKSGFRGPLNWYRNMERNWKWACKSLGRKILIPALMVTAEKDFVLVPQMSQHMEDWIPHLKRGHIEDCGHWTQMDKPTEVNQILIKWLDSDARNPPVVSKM
# [3] = Vasorelaxant activity against U46619-induced contraction in bovine coronary artery ring at 10 uM treated after U46619 challenge; assay type: functional, Bos taurus; design: scale not given: the % may be the effect or the level left
# [4] = Vasorelaxant activity against U46619-induced contraction in bovine coronary artery ring at 10 uM treated after U46619 challenge; design: scale not given: the % may be the effect or the level left
Compound,EC50 ([1]; read-out: EC50) [µM],IC50 [2] [µM],EC50 ([1]; read-out: ED50 (the source's name)) [µM],Activity [3] [%],Activity [4] [%]
CCCCCOC(=O)NCCCC/C=C\CCCCCCC(=O)O,8.3,2.83,,64,
CCCCCNC(=O)NOCCC/C=C\CCCCCCC(=O)O,3.7,1.37,,87,
CCCCCNC(=O)NCCCC/C=C/CCCCCCC(=O)O,> 10,0.0485,,29,
CCCCCNC(=O)NCCCCCCC/C=C\CCCC(=O)O,5.6,0.793,,66,
CCCCCCNC(=O)NCCC/C=C\CCCCCCC(=O)O,3.5,0.016,,86,
CCCCCCC(=O)NCCCCCCCC#CCCCC(=O)O,5.7,0.272,,69,
CCCCCc1ccc(CCCC/C=C\CCCCCCC(=O)O)o1,> 10,7.15,,11,
CCCCCC1CN=C(CCCC/C=C\CCCCCCC(=O)OC)O1 (stereo unspecified),> 10,0.688,,33,
CCCCNC(=O)NCCCCC/C=C\CCCCCCC(=O)OC,4.6,0.152,,84,
CCCCCCC(=O)N(CCCC/C=C\CCCCCCC(=O)O)C(C)C,1.7,19,,100,
CCCCCNC(=O)NCCCC/C=C\CCC(=O)O,> 10,1.36,,16,
CCCCCNC(=O)NCCCCC#CCCCCCCC(=O)O,3.1,0.043,,62,
CCCCCNC(=O)NCCCCC#CCCC(=O)O,> 10,8.11,,46,
CCNC(=O)NCCCC/C=C\CCCCCCCCCC(=O)O,> 10,2.6,,50,
CCCCCN(C)C(=O)N(C)CCCCCCCC#CCCCC(=O)O,2.3,11.1,,77.5,
CCCCCc1cn(CCCC/C=C\CCCCCCC(=O)[O-])nn1.[Na+],6.2,17.8,,65,
CCCCNC(=O)C(=O)NCCCC/C=C\CCCCCCC(=O)O,1.7,58.7,,89,
CCCCC[C@@H]1O[C@@H]1C/C=C\C/C=C\C/C=C\CCCC(=O)O (relative stereo),,,2.2,,85
CCCCCNC(=S)NCCCC/C=C\CCCCCCC(=O)O,1.5,0.77,,99,
CCCCN(C)C(=O)C(=O)N(C)CCCC/C=C\CCCCCCC(=O)O,4.4,17.6,,70,

# More lines, main results first:
EC50 ([1]; read-out: EC50) [µM],IC50 [2] [µM],EC50 ([1]; read-out: ED50 (the source's name)) [µM],Compound,Activity [3] [%],Activity [4] [%]
3.2,8.48,,CCCCCN(C)C(=O)N(C)CCCC/C=C\CCCCCCC(=O)O,83,
3.2,1.45,,CCCCCN(C)C(=O)NCCCC/C=C\CCCCCCC(=O)O,88,
> 10,13.9,,CCCCCCN(C)C(=O)CCCC/C=C\CCCCCCC(=O)O,12,
6.1,0.079,,CCCCCCC(=O)NCCCC/C=C\CCCCCCC(=O)O,64.5,
4.3,11.2,,CCCCCCC(=O)N(C)CCCC/C=C\CCCCCCC(=O)O,64.5,
7.6,0.0715,,CCCCCNC(=O)N(C)CCCC/C=C\CCCCCCC(=O)O,59,
4.9,0.066,,CCCCCCNC(=O)CCCC/C=C\CCCCCCC(=O)O,74,
9.3,3.48,,CCCCCNC(=O)OCCCC/C=C\CCCCCCC(=O)O,53,
7.5,0.046,,CCCCCNC(=O)NCCCC/C=C\CCCCCCC(=O)O,63,
